In ChEMBL document CHEMBL1132369, “Synthesis of 1-(2-aminophenyl)isoquinolines and the biological activity of their cis-dichloro platinum(II) complexes” (J Med Chem, 1999):

Assays:
L1210 [1] = assay: Compound was evaluated for inhibition of DNA synthesis during 48 hours with L1210 murine leukemia cells; assay type: functional, cell-based, Mus musculus
Outline: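 Log-phase L1210 cells, cultured and treated as in the growth assay (5 × 10^4 cells/mL, 48 h total exposure; Pt complexes from DMSO, final 0.5%). At 42 h, 0.5 μCi [6-3H]thymidine was added and incubation continued 6 h. Cells were harvested onto glass-fibre filters, washed twice with water, and counted by liquid scintillation. IC50 is for inhibition of thymidine incorporation.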

L1210 [2] = assay: Compound was evaluated for growth inhibition during 48 hours with L1210 murine leukemia cells; assay type: functional, cell-based, Mus musculus
Outline: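 L1210 mouse leukemia cells grown in suspension in DMEM with 10% FCS, 2 mM glutamine, streptomycin and penicillin, at 37 °C in 5% CO2. Log-phase cells at 5 × 10^4 cells/mL were exposed to a range of concentrations for 48 h. Pt complexes came from DMSO stocks, pre-held 30 min at 40 °C, final DMSO 0.5%; ligand hydrochlorides were given in water. Cells were counted by haemocytometer, inhibition taken as % of untreated control, and IC50 interpolated from a log-linear plot. At least two independent duplicates were run.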

| Compound | IC50 (L1210 [1]; Mus musculus, L1210, 48 h) [µM] | IC50 (L1210 [2]; Mus musculus, L1210, 48 h) [µM] | IC50 (L1210 [1]; l1210) [µM] | IC50 (L1210 [2]; l1210) [µM] |
| --- | --- | --- | --- | --- |
| COc1cc2c(cc1OC)C(c1ccccc1N)NCC2 (stereo not drawn) | 90 | 141 | – | – |
| COc1ccc(N)c(C2NCCc3cc(OC)c(OC)cc32)c1 (stereo not drawn) | 100 | 97 | – | – |
| [1-(2-Amino-5-methoxyphenyl)-6,7-dimethoxy-1,2,3,4-tetrahydroisoquinoline]dichloroplatinum (II) | – | – | 1.4 | 0.95 |
| [1-(2-Aminophenyl)-6,7-dimethoxyisoquinoline]dichloroplatinum (II) | – | – | 20 | 9.7 |
